Data published in ChEMBL document CHEMBL1158682, “Detecting potential teratogenic alkaloids from blue cohosh rhizomes using an in vitro rat embryo culture” (J Nat Prod, 1999).
pIC50: −log10 of the molar value.

How the values were obtained:
Rattus norvegicus [1] = organism: Rattus norvegicus; assay: Effect on growth and morphogenesis of organogenesis-staged rat embryo at 0.1 ug/mL after 45 hrs relative to control; assay type: functional
Outline: (§1)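 Rat whole embryo culture: gestation day 9.5 embryos (stages 11a-11c) dissected from time-pregnant dams. Medium was 2.0 mL rat serum plus 0.5 mL Waymouth's MB 752/1 with penicillin-streptomycin. Test material was dissolved in EtOH-DMSO (1:1) and added at the start of culture; the solvent served as control. After 45 h, a developmental score was assigned and major malformations recorded. Controls were pooled across experiments.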

[2] = Embryotoxicity in rat embryo at 20 ug/mL; assay type: toxicity
Outline: (§2)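 Time-pregnant rats were euthanized with CO2 on gestation day 9. Embryos were dissected on day 9.5 at stages 11a-11c and cultured in 2.0 mL rat serum plus 0.5 mL Waymouth's MB 752/1 with penicillin-streptomycin. Test material in EtOH-DMSO (1:1) was added at culture start, with a solvent control. Growth, development score and major malformations were assessed after 45 h; controls were pooled across experiments.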

[3] = Embryotoxicity in rat embryo at 80 ug/mL; assay type: toxicity; outline: as §2
[4] = Embryotoxicity in rat embryo at 250 ug/mL; assay type: toxicity; outline: as §2
[5] = Teratogenic activity in rat embryo assessed as incidence of major malformation at 5 ug/mL after 45 hrs relative to control; assay type: toxicity; outline: as §2
[6] = Embryotoxicity in rat embryo at 5 ug/mL; assay type: toxicity; outline: as §2
[7] = Teratogenic activity in rat embryo assessed as incidence of major malformation at 1.25 ug/mL after 45 hrs relative to control; assay type: toxicity; outline: as §2
Rattus norvegicus [8] = organism: Rattus norvegicus; assay: Effect on growth and morphogenesis of organogenesis-staged rat embryo at 1.25 ug/mL after 45 hrs relative to control; assay type: functional; outline: as §1
[9] = Teratogenic activity in rat embryo assessed as incidence of major malformation at 80 ug/mL after 45 hrs relative to control; assay type: toxicity; outline: as §2
[10] = Teratogenic activity in rat embryo assessed as incidence of major malformation at 20 ug/mL after 45 hrs relative to control; assay type: toxicity; outline: as §2
Rattus norvegicus [11] = organism: Rattus norvegicus; assay: Effect on growth and morphogenesis of organogenesis-staged rat embryo at 5 ug/mL after 45 hrs relative to control; assay type: functional; outline: as §2
Rattus norvegicus [12] = organism: Rattus norvegicus; assay: Effect on growth and morphogenesis of organogenesis-staged rat embryo at 80 ug/mL after 45 hrs relative to control; assay type: functional; outline: as §2
Rattus norvegicus [13] = organism: Rattus norvegicus; assay: Effect on growth and morphogenesis of organogenesis-staged rat embryo at 20 ug/mL after 45 hrs relative to control; assay type: functional; outline: as §2
[14] = Teratogenic activity in rat embryo assessed as incidence of major malformation at 250 ug/mL after 45 hrs relative to control; assay type: toxicity; outline: as §2
[15] = Binding affinity to muscarinic acetylcholine receptor
[16] = Binding affinity to nicotinic receptor
Rattus norvegicus [17] = organism: Rattus norvegicus; assay: Effect on growth and morphogenesis of organogenesis-staged rat embryo at 250 ug/mL after 45 hrs relative to control; assay type: functional; outline: as §2
[18] = Teratogenic activity in rat embryo assessed as incidence of major malformation at 50 ug/mL after 45 hrs relative to control; assay type: toxicity; outline: as §2

Compound | Activity (Rattus norvegicus [1]) | Activity [2] | Activity [3] | Activity [4] | Activity [5] | Activity [6] | Activity [7] | Activity (Rattus norvegicus [8]) | Activity [9] | Activity [10] | Activity (Rattus norvegicus [11]) | Activity (Rattus norvegicus [12]) | Activity (Rattus norvegicus [13]) | Activity [14] | pIC50 [15] | pIC50 [16] | Activity (Rattus norvegicus [17]) | Activity [18]
COc1ccc2c(=O)oc3c(OC)cc(CCN(C)C)c4c(=O)oc1c2c34 [TASPINE] | 27.6% | Toxic | Toxic | Toxic | Not Active | Toxic | Not Active | 27.7% |  |  |  |  |  |  |  |  |  | 
COc1ccc2c(c1O)-c1c(O)c(OC)cc3c1[C@H](C2)[N+](C)(C)CC3 [MAGNOFLORINE] |  |  |  |  | Not Active |  | Not Active | 28.2% | Not Active | Not Active | 29% | 28.2% | 27.8% |  |  |  |  | 
CN1CCCCC1CC(=O)c1ccc(O)cc1 (stereo not given) [THALICHROIDINE] |  |  |  |  | Not Active |  |  |  |  | Not Active | 30.8% | 29.2% | 29.5% |  |  |  |  | 
O=C1CCC[C@@H]2[C@@H]3C[C@H](CN12)[C@H]1CCCCN1C3 |  |  |  |  |  |  |  |  |  |  | 29.5% | 30.5% | 29.2% |  |  |  |  | 
O=c1cccc2n1C[C@H]1C[C@@H]2CN2CCCC[C@H]12 [ANAGYRINE] |  |  |  |  | Not Active |  |  |  | Not Active | Not Active | 28.2% | 28.2% | 26.5% | Active | 3.88 | 2.68 | 15.5% | 
CN1C[C@@H]2C[C@H](C1)c1cccc(=O)n1C2 |  |  |  |  |  |  |  |  | 24% | 29.8% | 29% |  |  | 22.9% |  | 7.30 |  | 26.2%
